Values after ≈ are worked out from the molar mass of the structure shown.
Key:
Rattus norvegicus [1] = experiment: Tested for hypolipidemic activity in male rats, cholesterol was determined in serum at 10 mg/kg; type: functional
Outline: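 Groups of eight male Wistar rats (200–230 g) dosed orally in PEG 400, either daily for 7 days (killed 24 h after the last dose) or for 4 days with a second dose on day 4 (killed 16 h later). Fasted 16 h. Paired sera pooled, lipoproteins separated by ultracentrifugation (1.006 and 1.040 g/cm³), HDL taken as the infranatant. Cholesterol measured enzymatically; % vs vehicle, mean ± SEM of four pools.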

Rattus norvegicus [2] = experiment: Hypolipidemic activity was determined in male rats, and high-density lipoprotein level was determined at 10 mg/kg; type: functional
Outline: (§1)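 Male Wistar rats (200–230 g), eight per group, were dosed orally in PEG 400 at 8 a.m. for 4 days, plus a second dose at 4 p.m. on day 4. Rats were fasted 16 h and killed 16 h after the last dose. Sera from pairs of rats were pooled. LDL (up to 1.040 g/cm³) was separated by ultracentrifugation and the HDL infranatant taken. Cholesterol was measured enzymatically. Results are % versus vehicle control, mean ± SEM of four pools, Student's t test.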

Rattus norvegicus [3] = experiment: Hypolipidemic activity was determined in male rats, and low-density lipoprotein level was determined at 10 mg/kg; type: functional; outline: as §1
[4] = Inhibitory activity against RNA polymerase was determined; parameters: species or system Escherichia coli
Outline: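 E. coli DNA-dependent RNA polymerase inhibition measured in vitro on ether-extracted, permeabilized E. coli cells.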

Rattus norvegicus [5] = experiment: Hypolipidemic activity was determined by measuring the % serum HDL in hypercholesterolemic RICO rat at a dose of 10 mg/kg; type: functional, organism-based; parameters: dose 10 mg/kg
Outline: (§2)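 Genetically hypercholesterolemic RICO rats (Tif:RAI,f,SPF) were dosed orally for 7 days. Sera were collected after a 16 h fast and pooled in pairs. LDL (1.006–1.040 g/cm³) and HDL infranatant were separated by ultracentrifugation. Cholesterol and triglycerides were measured enzymatically. Results are % change versus vehicle control, mean ± SEM of four pools.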

Rattus norvegicus [6] = experiment: Hypolipidemic activity was determined by measuring the % serum HDL in hypercholesterolemic RICO rat at a dose of 3 mg/kg; type: functional, organism-based; parameters: dose 3 mg/kg; outline: as §2
Rattus norvegicus [7] = experiment: Hypolipidemic activity was determined by measuring the % serum HDL in hypercholesterolemic RICO rat at a dose of 30 mg/kg; type: functional, organism-based; parameters: dose 30 mg/kg; outline: as §2
Rattus norvegicus [8] = experiment: Hypolipidemic activity was determined by measuring the % serum HDL in normal rat at a dose of 1 mg/kg; type: functional, organism-based; parameters: dose 1 mg/kg
Outline: (§3)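 Normal male Wistar rats (200–230 g), eight per group, were dosed orally in PEG 400 once daily for 7 days. They were fasted 16 h and killed 24 h after the last dose. Serum from pairs was pooled and LDL/HDL fractions were ultracentrifuged. Cholesterol and triglycerides were measured enzymatically. Results are % versus vehicle control, mean ± SEM of four pools, Student's t test.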

Rattus norvegicus [9] = experiment: Hypolipidemic activity was determined by measuring the % serum HDL in normal rat at a dose of 3 mg/kg; type: functional, organism-based; parameters: dose 3 mg/kg; outline: as §3
Rattus norvegicus [10] = experiment: Hypolipidemic activity was determined by measuring the % serum HDL in normal rat at a dose of 30 mg/kg; type: functional, organism-based; parameters: dose 30 mg/kg; outline: as §3
Rattus norvegicus [11] = experiment: Hypolipidemic activity was determined by measuring the % serum HDL-cholesterol in normal rat at the specified dose of 10 mg/kg; type: functional, organism-based; parameters: dose 10 mg/kg
Outline: (§4)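 Male Wistar rats (200–230 g, n=8 per group) were given oral doses in PEG 400 and fasted 16 h before being killed under pentothal. Paired sera were pooled with 0.05% EDTA and 0.01% thimerosal, and LDL/HDL were separated by ultracentrifugation. Cholesterol was measured enzymatically. Results are % versus vehicle control, mean ± SEM of four serum pools, Student's t test.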

Rattus norvegicus [12] = experiment: Hypolipidemic activity was determined by measuring the % serum HDL-cholesterol in normal rat at the specified dose of 30 mg/kg; type: functional, organism-based; parameters: dose 30 mg/kg; outline: as §4
Rattus norvegicus [13] = experiment: Hypolipidemic activity was determined by measuring the % serum cholesterol in hypercholesterolemic RICO rat at a dose of 10 mg/kg; type: functional, organism-based; parameters: dose 10 mg/kg; outline: as §2
Rattus norvegicus [14] = experiment: Hypolipidemic activity was determined by measuring the % serum cholesterol in hypercholesterolemic RICO rat at a dose of 3 mg/kg; type: functional, organism-based; parameters: dose 3 mg/kg; outline: as §2
Rattus norvegicus [15] = experiment: Hypolipidemic activity was determined by measuring the % serum cholesterol in hypercholesterolemic RICO rat at a dose of 30 mg/kg; type: functional, organism-based; parameters: dose 30 mg/kg; outline: as §2
Rattus norvegicus [16] = experiment: Hypolipidemic activity was determined by measuring the % serum cholesterol in normal rat at a dose of 1 mg/kg; type: functional, organism-based; parameters: dose 1 mg/kg; outline: as §3
Rattus norvegicus [17] = experiment: Hypolipidemic activity was determined by measuring the % serum cholesterol in normal rat at a dose of 10 mg/kg; type: functional, organism-based; parameters: dose 10 mg/kg; outline: as §3
Rattus norvegicus [18] = experiment: Hypolipidemic activity was determined by measuring the % serum cholesterol in normal rat at a dose of 3 mg/kg; type: functional, organism-based; parameters: dose 3 mg/kg; outline: as §3
Rattus norvegicus [19] = experiment: Hypolipidemic activity was determined by measuring the % serum cholesterol in normal rat at a dose of 30 mg/kg; type: functional, organism-based; parameters: dose 30 mg/kg; outline: as §3
Rattus norvegicus [20] = experiment: Hypolipidemic activity was determined by measuring the % serum cholesterol in rat at the specified dose of 10 mg/kg; type: functional, organism-based; parameters: dose 10 mg/kg; outline: as §4
Rattus norvegicus [21] = experiment: Hypolipidemic activity was determined by measuring the % serum cholesterol in rat at the specified dose of 30 mg/kg; type: functional, organism-based; parameters: dose 30 mg/kg; outline: as §4
Rattus norvegicus [22] = experiment: Hypolipidemic activity was determined by measuring the % serum LDL-cholesterol in hypercholesterolemic RICO rat at a dose of 10 mg/kg; type: functional, organism-based; parameters: dose 10 mg/kg; outline: as §2
Rattus norvegicus [23] = experiment: Hypolipidemic activity was determined by measuring the % serum LDL-cholesterol in hypercholesterolemic RICO rat at a dose of 3 mg/kg; type: functional, organism-based; parameters: dose 3 mg/kg; outline: as §2
Rattus norvegicus [24] = experiment: Hypolipidemic activity was determined by measuring the % serum LDL-cholesterol in hypercholesterolemic RICO rat at a dose of 30 mg/kg; type: functional, organism-based; parameters: dose 30 mg/kg; outline: as §2
Rattus norvegicus [25] = experiment: Hypolipidemic activity was determined by measuring the % serum LDL in normal rat at a dose of 1 mg/kg; type: functional, organism-based; parameters: dose 1 mg/kg; outline: as §3
Rattus norvegicus [26] = experiment: Hypolipidemic activity was determined by measuring the % serum LDL in normal rat at a dose of 10 mg/kg; type: functional, organism-based; parameters: dose 10 mg/kg; outline: as §3
Rattus norvegicus [27] = experiment: Hypolipidemic activity was determined by measuring the % serum LDL in normal rat at a dose of 3 mg/kg; type: functional, organism-based; parameters: dose 3 mg/kg; outline: as §3
Rattus norvegicus [28] = experiment: Hypolipidemic activity was determined by measuring the % serum LDL in normal rat at a dose of 30 mg/kg; type: functional, organism-based; parameters: dose 30 mg/kg; outline: as §3
Rattus norvegicus [29] = experiment: Hypolipidemic activity was determined by measuring the % serum triglycerides in normal rat at a dose of 3 mg/kg; type: functional, organism-based; parameters: dose 3 mg/kg; outline: as §3
Rattus norvegicus [30] = experiment: Hypolipidemic activity was determined by measuring the % serum triglycerides in normal rat at a dose of 30 mg/kg; type: functional, organism-based; parameters: dose 30 mg/kg; outline: as §3
Rattus norvegicus [31] = experiment: Hypolipidemic activity was determined by measuring the % serum LDL-cholesterol in normal rat at the specified dose of 30 mg/kg; type: functional, organism-based; parameters: dose 30 mg/kg; outline: as §4
Rattus norvegicus [32] = experiment: Hypolipidemic activity was determined by measuring the % serum triglycerides in hypercholesterolemic RICO rat at a dose of 10 mg/kg; type: functional, organism-based; parameters: dose 10 mg/kg; outline: as §2
Rattus norvegicus [33] = experiment: Hypolipidemic activity was determined by measuring the % serum triglycerides in hypercholesterolemic RICO rat at a dose of 3 mg/kg; type: functional, organism-based; parameters: dose 3 mg/kg; outline: as §2
Rattus norvegicus [34] = experiment: Hypolipidemic activity was determined by measuring the % serum triglycerides in hypercholesterolemic RICO rat at a dose of 30 mg/kg; type: functional, organism-based; parameters: dose 30 mg/kg; outline: as §2
Rattus norvegicus [35] = experiment: Hypolipidemic activity was determined by measuring the % serum LDL-cholesterol in normal rat at the specified dose of 10 mg/kg; type: functional, organism-based; parameters: dose 10 mg/kg; outline: as §4
Rattus norvegicus [36] = experiment: Hypolipidemic activity was determined by measuring the % serum triglycerides in normal rat at a dose of 1 mg/kg; type: functional, organism-based; parameters: dose 1 mg/kg; outline: as §3
Rattus norvegicus [37] = experiment: Hypolipidemic activity was determined by measuring the % serum triglycerides in normal rat at a dose of 10 mg/kg; type: functional, organism-based; parameters: dose 10 mg/kg; outline: as §3
Staphylococcus aureus = experiment: Antibacterial activity against Staphylococcus aureus 10B; type: functional
Outline: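 Agar dilution on DST agar with 2-fold drug dilutions. Inoculum of 10⁴ viable S. aureus 10B was taken from liquid-nitrogen stock, thawed 30 min and not subcultured. It was applied by multipoint replicator and incubated overnight at 37 °C. MIC is the lowest concentration inhibiting growth relative to control cultures.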

Rattus norvegicus [38] = experiment: Hypolipidemic activity was determined by measuring the % serum HDL in normal rat at a dose of 10 mg/kg; type: functional, organism-based; parameters: dose 10 mg/kg; outline: as §3

Q: With `COC1/C=C/OC2(C)Oc3c(C)c(OC(=O)C(C)(C)C)c4c(c3C2=O)C(=O)C(N2CCN(Cc3c(C)cc(C)cc3C)CC2)=C(C4=O)N(C(=O)C(C)(C)C)C(=O)/C(C)=C\C=C\C(C)C(O)C(C)C(O)C(C)C(OC(C)=O)C1C` (centres undefined) as the compound, how does the Activity (Rattus norvegicus [1]) read?
A: The Activity was -30%.

Q: What about the Activity (Rattus norvegicus [2]) of the same compound?
A: The Activity was -33%.

Q: What about the Activity (Rattus norvegicus [3]) of the same compound?
A: Its Activity is -55%.

Q: What about the IC50 [4] of the same compound?
A: Its IC50 is over 100 µg/mL.

Q: What about the Serum HDL-cholesterol (Rattus norvegicus [5]) of the same compound?
A: The Serum HDL-cholesterol was -24%.

Q: And the Serum HDL-cholesterol (Rattus norvegicus [6])?
A: Its Serum HDL-cholesterol is -6%.

Q: What about the Serum HDL-cholesterol (Rattus norvegicus [7]) of the same compound?
A: Its Serum HDL-cholesterol is -45%.

Q: What about the Serum HDL-cholesterol (Rattus norvegicus [8]) of the same compound?
A: The Serum HDL-cholesterol was 0%.

Q: What about the Serum HDL-cholesterol (Rattus norvegicus [9]) of the same compound?
A: The Serum HDL-cholesterol was -4%.

Q: And the Serum HDL-cholesterol (Rattus norvegicus [10])?
A: Its Serum HDL-cholesterol is -34%.

Q: And the Serum HDL-cholesterol (Rattus norvegicus [11])?
A: Its Serum HDL-cholesterol is -11%.

Q: What about the Serum HDL-cholesterol (Rattus norvegicus [12]) of the same compound?
A: The Serum HDL-cholesterol was -27%.

Q: What about the Serum cholesterol (Rattus norvegicus [13]) of the same compound?
A: Its Serum cholesterol is -29%.

Q: And the Serum cholesterol (Rattus norvegicus [14])?
A: The Serum cholesterol was -12%.

Q: And the Serum cholesterol (Rattus norvegicus [15])?
A: Its Serum cholesterol is -50%.

Q: And the Serum cholesterol (Rattus norvegicus [16])?
A: The Serum cholesterol was -5%.

Q: What about the Serum cholesterol (Rattus norvegicus [17]) of the same compound?
A: The Serum cholesterol was -19%.

Q: What about the Serum cholesterol (Rattus norvegicus [18]) of the same compound?
A: The Serum cholesterol was -4%.

Q: What about the Serum cholesterol (Rattus norvegicus [19]) of the same compound?
A: The Serum cholesterol was -27%.

Q: What about the Serum cholesterol (Rattus norvegicus [20]) of the same compound?
A: The Serum cholesterol was -16%.

Q: And the Serum cholesterol (Rattus norvegicus [21])?
A: The Serum cholesterol was -33%.

Q: What about the Serum LDL-cholesterol (Rattus norvegicus [22]) of the same compound?
A: Its Serum LDL-cholesterol is -53%.

Q: What about the Serum LDL-cholesterol (Rattus norvegicus [23]) of the same compound?
A: Its Serum LDL-cholesterol is -35%.

Q: What about the Serum LDL-cholesterol (Rattus norvegicus [24]) of the same compound?
A: The Serum LDL-cholesterol was -69%.

Q: And the Serum LDL-cholesterol (Rattus norvegicus [25])?
A: Its Serum LDL-cholesterol is -8%.

Q: And the Serum LDL-cholesterol (Rattus norvegicus [26])?
A: Its Serum LDL-cholesterol is -56%.

Q: And the Serum LDL-cholesterol (Rattus norvegicus [27])?
A: The Serum LDL-cholesterol was -34%.

Q: And the Serum LDL-cholesterol (Rattus norvegicus [28])?
A: The Serum LDL-cholesterol was -51%.

Q: What about the Serum triglyceride (Rattus norvegicus [29]) of the same compound?
A: Its Serum triglyceride is 14%.

Q: What about the Serum triglyceride (Rattus norvegicus [30]) of the same compound?
A: Its Serum triglyceride is -22%.

Q: What about the Serum LDL-cholesterol (Rattus norvegicus [31]) of the same compound?
A: Its Serum LDL-cholesterol is -68%.

Q: And the Serum triglyceride (Rattus norvegicus [32])?
A: The Serum triglyceride was -32%.

Q: And the Serum triglyceride (Rattus norvegicus [33])?
A: Its Serum triglyceride is -11%.

Q: And the Serum triglyceride (Rattus norvegicus [34])?
A: Its Serum triglyceride is -47%.

Q: And the Serum LDL-cholesterol (Rattus norvegicus [35])?
A: Its Serum LDL-cholesterol is -26%.

Q: And the Serum triglyceride (Rattus norvegicus [36])?
A: The Serum triglyceride was 14%.

Q: And the Serum triglyceride (Rattus norvegicus [37])?
A: Its Serum triglyceride is -17%.

Q: And the MIC (Staphylococcus aureus)?
A: The MIC was 64 µg/mL (≈ 59.2 µM).

Q: And the Serum HDL-cholesterol (Rattus norvegicus [38])?
A: Its Serum HDL-cholesterol is -21%.
